Legend:
[1] = Cytotoxicity against human KB-3-1 cells assessed as cell survival after 24 hrs by MTT assay; type: functional, cell-based; settings: KB 3-1, 24 h
How it was run: (§1)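 Cells in log phase, in DMEM with 10% heat-inactivated FBS, seeded in triplicate. After 24 h adherence, they were exposed to graded doses for 24 h, then to MTT for 3 h. Formazan was dissolved in DMSO and read at 570 nm. IC50 is the concentration giving 50% survival. Three independent experiments, mean ± SEM.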

[2] = system: J774; test: Cytotoxicity against mouse J774 cells assessed as cell survival after 24 hrs by MTT assay; type: cell-based; settings: J774, 24 h; how it was run: as §1
[3] = system: J774; test: Antiinflammatory activity in mouse J774 cells assessed as inhibition of LPS-induced NO production after 24 hrs by Griess method; type: functional, cell-based; settings: J774, 24 h
[4] = system: J774; test: Selectivity index, ratio of IC50 for mouse J774 cells to IC50 for human KB-3-1 cells; type: functional
How it was run: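 SI is the IC50 from the J-774 MTT assay divided by the IC50 from the KB-3-1 MTT assay, with both IC50 values from the 24 h assays.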

[5] = Solubility of the compound in DMSO; type: physicochemical

Row | SMILES | IC50 [3] [µM] | solubility [5] | IC50 [1] [µM] | IC50 [2] [µM] | Ratio IC50 [4]
1 | COC(=O)[C@@]1(C)CC[C@]2(C)CC[C@]3(C)C(=CC(=O)[C@@H]4[C@@]5(C)CC[C@H](O)C(C)(C)[C@@H]5CC[C@]43C)[C@@H]2C1 | > 100 |  | > 100 | > 100 | 
2 | COC(=O)[C@@]1(C)CC[C@]2(C)CC[C@]3(C)[C@H](C(=O)C[C@@H]4[C@@]5(C)CC[C@H](O)C(C)(C)[C@@H]5CC[C@]43C)[C@@H]2C1 | 59.4 |  | 6.8 | 56.1 | 8.3
3 | COC(=O)[C@@]1(C)CC[C@]2(C)CC[C@]3(C)[C@H](C(=O)C[C@@H]4[C@@]5(C)CCC(=O)C(C)(C)[C@@H]5CC[C@]43C)[C@@H]2C1 | 23.4 |  | 25.2 | > 100 | >3.9
4 | COC(=O)[C@@]1(C)CC[C@]2(C)CC[C@]3(C)C(=CC[C@@H]4[C@@]5(C)C=C(C#N)C(=O)C(C)(C)[C@@H]5CC[C@]43C)[C@@H]2C1 |  | Insoluble |  |  | 
5 | COC(=O)[C@@]1(C)CC[C@]2(C)CC[C@]3(C)C(=CC[C@@H]4[C@@]5(C)CC[C@H](O)C(C)(C)[C@@H]5CC[C@]43C)[C@@H]2C1 |  | Insoluble |  |  | 
6 | COC(=O)[C@@]1(C)CC[C@]2(C)CC[C@]3(C)C(=CC[C@@H]4[C@@]5(C)CCC(=O)C(C)(C)[C@@H]5CC[C@]43C)[C@@H]2C1 |  | Insoluble |  |  | 
7 | COC(=O)[C@]1(C)C=C2C3=CC(=O)[C@@H]4[C@@]5(C)CC[C@H](O)C(C)(C)[C@@H]5CC[C@@]4(C)[C@]3(C)CC[C@@]2(C)CC1 | > 100 |  |  | > 100 | 
8 | COc1ccc2c(c1)c(CC(=O)O)c(C)n2C(=O)c1ccc(Cl)cc1 [INDOMETHACIN] | 29.6 |  |  | > 100 | 

Continued, in another order:

Row | IC50 [3] [µM] | solubility [5] | SMILES | IC50 [1] [µM] | IC50 [2] [µM] | Ratio IC50 [4]
9 | 0.11 |  | COC(=O)[C@@]1(C)CC[C@]2(C)CC[C@]3(C)[C@H](C(=O)C=C4[C@@]5(C)C=C(C#N)C(=O)C(C)(C)[C@@H]5CC[C@]43C)[C@@H]2C1 | 0.3 | 3.32 | 11
10 | 10.5 |  | COC(=O)[C@@]1(C)CC[C@]2(C)CC[C@]3(C)C(=CC[C@@H]4[C@@]5(C)C/C(=C\O)C(=O)C(C)(C)[C@@H]5CC[C@]43C)[C@@H]2C1 | 40 | > 100 | >2.5
11 | 12.4 |  | COC(=O)[C@@]1(C)CC[C@]2(C)CC[C@]3(C)C(=CC[C@@H]4[C@@]5(C)Cc6cnoc6C(C)(C)[C@@H]5CC[C@]43C)[C@@H]2C1 | > 100 | > 100 | 
12 | 8 |  | COC(=O)[C@@]1(C)CC[C@]2(C)CC[C@]3(C)C(=CC[C@@H]4[C@@]5(C)CC(C#N)=C(O)C(C)(C)[C@@H]5CC[C@]43C)[C@@H]2C1 | 80 | > 100 | >1.3
13 | 5.6 |  | COC(=O)[C@]1(C)C=C2C3=CC(=O)[C@@H]4[C@@]5(C)C=C(C#N)C(=O)C(C)(C)[C@@H]5CC[C@@]4(C)[C@]3(C)CC[C@@]2(C)CC1 | 4 | 7 | 1.8
14 | 2.8 |  | COC(=O)[C@@]1(C)CC[C@]2(C)CC[C@]3(C)[C@H](C(=O)C[C@@H]4[C@@]5(C)C=C(C#N)C(=O)C(C)(C)[C@@H]5CC[C@]43C)[C@@H]2C1 | 5.5 | > 100 | >18.2
15 | 16.3 |  | COC(=O)[C@]1(C)C=C2C3=CC(=O)[C@@H]4[C@@]5(C)CCC(=O)C(C)(C)[C@@H]5CC[C@@]4(C)[C@]3(C)CC[C@@]2(C)CC1 |  | 20.1 | 
16 | 14.5 |  | COC(=O)[C@]1(C)C=C2C3=CC(=O)[C@@H]4[C@@]5(C)C/C(=C/O)C(=O)C(C)(C)[C@@H]5CC[C@@]4(C)[C@]3(C)CC[C@@]2(C)CC1 |  | 13.4 | 
17 | 2 |  | COC(=O)[C@@]1(C)CC[C@]2(C)CC[C@]3(C)C(=CC(=O)[C@@H]4[C@@]5(C)C=C(C#N)C(=O)C(C)(C)[C@@H]5CC[C@]43C)[C@@H]2C1 | 20 | > 100 | >5

From ChEMBL document CHEMBL3098107, “Synthesis of novel 2-cyano substituted glycyrrhetinic acid derivatives as inhibitors of cancer cells growth and NO production in LPS-activated J-774 cells” (Bioorg Med Chem, 2014)
